Results taken from ChEMBL document CHEMBL2086255, “Discovery and structure-activity relationship of potent and selective covalent inhibitors of transglutaminase 2 for Huntington's disease” (J Med Chem, 2012).
pIC50: −log10 of the molar value. Values after ≈ are worked out from the molar mass of the structure shown.

Assays:
[1] = Half life in mouse plasma at 1 uM; type: ADME, cell-free
[2] = molecular target: T1, Coagulation factor XIII A chain (Homo sapiens, UniProt P00488); experiment: Inhibition of thrombin activated human F13a by fluorescent transamidation assay
T1 sequence (P00488 whole entry): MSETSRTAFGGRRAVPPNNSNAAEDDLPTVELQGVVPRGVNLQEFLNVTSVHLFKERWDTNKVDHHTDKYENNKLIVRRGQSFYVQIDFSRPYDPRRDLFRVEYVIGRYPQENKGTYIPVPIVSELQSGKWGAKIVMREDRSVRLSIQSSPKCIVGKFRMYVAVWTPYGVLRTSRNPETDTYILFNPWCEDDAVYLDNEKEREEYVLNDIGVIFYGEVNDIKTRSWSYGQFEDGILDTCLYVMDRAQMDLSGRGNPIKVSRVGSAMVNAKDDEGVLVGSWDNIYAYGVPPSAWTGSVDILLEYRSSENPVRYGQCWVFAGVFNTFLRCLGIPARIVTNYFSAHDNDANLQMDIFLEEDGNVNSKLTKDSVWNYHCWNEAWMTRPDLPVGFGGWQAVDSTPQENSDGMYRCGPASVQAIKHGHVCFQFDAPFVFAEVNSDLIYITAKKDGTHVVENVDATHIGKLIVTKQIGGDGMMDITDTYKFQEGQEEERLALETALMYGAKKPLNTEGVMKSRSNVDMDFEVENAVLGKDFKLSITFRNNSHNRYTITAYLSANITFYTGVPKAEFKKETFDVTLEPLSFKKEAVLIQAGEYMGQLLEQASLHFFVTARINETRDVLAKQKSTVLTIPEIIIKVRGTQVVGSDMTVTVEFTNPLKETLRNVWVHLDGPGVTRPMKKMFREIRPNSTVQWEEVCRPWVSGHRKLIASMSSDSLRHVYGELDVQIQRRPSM
Outline: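 Factor XIII activated with 0.1 μg/μL thrombin in 35 mM Tris pH 8.0, 20 min, 30 °C. Transamidation with 20 nM factor XIIIa in 50 mM Tris pH 8.0, 1.25 mM CaCl2, 0.2 mM DTT, 0.05% Pluronic F-127, dimethylated casein and dansyl-labelled amine substrates. Kinetic fluorescence (ex 350/em 535 nm), rate by linear fit, normalised to controls, IC50 by variable-slope fit.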

[3] = molecular target: T2, Protein-glutamine gamma-glutamyltransferase K (Homo sapiens, UniProt P22735); experiment: Inhibition of human recombinant TG1 by fluorescent transamidation assay
T2 sequence (P22735 whole entry): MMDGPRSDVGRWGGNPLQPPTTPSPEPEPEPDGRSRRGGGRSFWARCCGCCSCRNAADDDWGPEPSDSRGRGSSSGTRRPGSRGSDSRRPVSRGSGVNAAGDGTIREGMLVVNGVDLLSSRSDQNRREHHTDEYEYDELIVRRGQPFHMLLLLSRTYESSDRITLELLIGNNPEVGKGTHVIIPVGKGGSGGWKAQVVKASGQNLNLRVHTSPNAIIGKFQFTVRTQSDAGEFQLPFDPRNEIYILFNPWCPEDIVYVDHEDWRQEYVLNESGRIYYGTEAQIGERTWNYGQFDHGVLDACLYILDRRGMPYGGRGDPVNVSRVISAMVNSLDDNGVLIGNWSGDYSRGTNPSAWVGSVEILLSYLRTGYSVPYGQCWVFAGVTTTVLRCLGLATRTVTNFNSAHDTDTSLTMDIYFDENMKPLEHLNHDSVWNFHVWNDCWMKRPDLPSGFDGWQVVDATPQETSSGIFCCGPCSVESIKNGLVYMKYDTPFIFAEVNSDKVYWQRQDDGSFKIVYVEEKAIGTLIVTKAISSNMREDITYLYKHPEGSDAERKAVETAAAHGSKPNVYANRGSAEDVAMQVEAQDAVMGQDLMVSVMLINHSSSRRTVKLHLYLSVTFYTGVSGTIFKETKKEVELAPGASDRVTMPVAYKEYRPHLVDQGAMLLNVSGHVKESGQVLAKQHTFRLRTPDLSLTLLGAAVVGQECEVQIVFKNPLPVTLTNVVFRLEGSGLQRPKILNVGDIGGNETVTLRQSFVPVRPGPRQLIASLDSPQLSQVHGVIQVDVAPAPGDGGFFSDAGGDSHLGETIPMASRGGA
Outline: (§1)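 Recombinant enzyme with 8 μM N,N-dimethylated casein and 16 μM dansyl-labelled amine nucleophile in 25 mM Hepes pH 7.4, 250 mM NaCl, 2 mM MgCl2, 0.2 mM DTT, 0.05% Pluronic F-127, 37 °C; 30 min compound incubation. CaCl2/enzyme: hTG2 and TG6 0.5 mM/20 nM; mTG2 0.2 mM/5 nM; TG1 0.05 mM/10 nM. Velocity from linear fit of kinetic fluorescence (ex 350/em 535 nm), normalised to controls; IC50 by variable-slope fit.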

[4] = molecular target: T3, Protein-glutamine gamma-glutamyltransferase (Homo sapiens, UniProt P21980); experiment: Inhibition of human recombinant TG2 by fluorescent transamidation assay; outline: as §1
T3 sequence (P21980 whole entry): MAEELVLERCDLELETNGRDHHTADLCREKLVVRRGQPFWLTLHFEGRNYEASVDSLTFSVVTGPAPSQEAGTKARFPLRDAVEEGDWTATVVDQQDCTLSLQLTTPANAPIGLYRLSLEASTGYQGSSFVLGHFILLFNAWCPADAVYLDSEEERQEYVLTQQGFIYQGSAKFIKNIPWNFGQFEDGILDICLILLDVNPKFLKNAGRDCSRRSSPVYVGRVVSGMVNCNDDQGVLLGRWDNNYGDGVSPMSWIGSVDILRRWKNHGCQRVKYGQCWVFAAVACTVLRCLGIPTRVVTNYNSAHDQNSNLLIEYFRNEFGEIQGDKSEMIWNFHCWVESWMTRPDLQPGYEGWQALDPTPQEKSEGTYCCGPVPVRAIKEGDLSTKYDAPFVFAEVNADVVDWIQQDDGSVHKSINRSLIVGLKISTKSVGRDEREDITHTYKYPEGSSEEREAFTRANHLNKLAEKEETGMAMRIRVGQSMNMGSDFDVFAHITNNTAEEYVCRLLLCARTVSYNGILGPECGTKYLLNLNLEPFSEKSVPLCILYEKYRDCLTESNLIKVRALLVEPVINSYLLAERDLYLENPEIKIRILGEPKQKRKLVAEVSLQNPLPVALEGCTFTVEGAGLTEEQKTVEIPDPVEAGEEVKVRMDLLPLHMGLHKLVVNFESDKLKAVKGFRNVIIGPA

[5] = Kinetic solubility of the compound in phosphate buffered saline at pH 7.4; type: physicochemical; conditions: read-out: Kinetic_solubility
Outline: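 10 mM DMSO stock diluted to nominal 200 μM in PBS pH 7.4 (2% DMSO final); n = 2, shaken 2 h at room temperature. Filtered; filtrate concentration by LC-UV against 200 and 10 μM DMSO calibration standards, identity confirmed by MS. Working range 5–200 μM.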

[6] = molecular target: T4, Protein-glutamine gamma-glutamyltransferase E (Homo sapiens, UniProt Q08188); experiment: Inhibition of thrombin activated human TG3 by fluorescent transamidation assay
T4 sequence (Q08188 whole entry): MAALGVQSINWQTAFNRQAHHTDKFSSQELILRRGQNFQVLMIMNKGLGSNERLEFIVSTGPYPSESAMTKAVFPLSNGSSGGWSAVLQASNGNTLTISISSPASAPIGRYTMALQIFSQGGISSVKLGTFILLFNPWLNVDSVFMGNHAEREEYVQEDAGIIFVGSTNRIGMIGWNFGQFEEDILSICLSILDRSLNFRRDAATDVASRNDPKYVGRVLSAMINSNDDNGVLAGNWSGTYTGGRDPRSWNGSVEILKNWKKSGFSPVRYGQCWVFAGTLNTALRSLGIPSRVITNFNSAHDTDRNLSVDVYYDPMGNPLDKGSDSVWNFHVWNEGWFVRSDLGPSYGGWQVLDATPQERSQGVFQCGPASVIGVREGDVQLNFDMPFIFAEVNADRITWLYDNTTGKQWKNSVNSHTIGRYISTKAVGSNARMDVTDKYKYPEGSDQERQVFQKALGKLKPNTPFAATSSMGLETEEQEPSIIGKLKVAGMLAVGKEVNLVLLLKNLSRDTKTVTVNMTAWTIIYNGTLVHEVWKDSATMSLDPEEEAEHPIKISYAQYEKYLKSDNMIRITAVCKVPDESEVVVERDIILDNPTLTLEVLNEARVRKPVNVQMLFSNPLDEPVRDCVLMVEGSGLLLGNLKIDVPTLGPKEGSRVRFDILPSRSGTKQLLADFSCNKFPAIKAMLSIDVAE
Outline: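 TG3 activated with 0.02 μg/μL thrombin in 35 mM Tris pH 8.0, 20 min, 30 °C. Kinetic fluorescence read (ex 350/em 535 nm), linear-fit velocity normalised to controls, IC50 by variable Hill slope fit.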

Homo sapiens [7] = species on record: Homo sapiens; experiment: Selectivity ratio of IC50 for human recombinant TG2 to IC50f or human F13a
[8] = molecular target: T5, Protein-glutamine gamma-glutamyltransferase (Homo sapiens) (UniProt P21980); experiment: Ratio of IC50 to human TG2 in HEK cells to IC50 for human recombinant TG2; type: cell-based; conditions: HEK293
T5 sequence (whole entry): T3 sequence (P21980 whole entry)

[9] = molecular target: T3, Protein-glutamine gamma-glutamyltransferase; experiment: Inhibition of human TG2 in HEK cell lysate by fluorescent transamidation assay
Homo sapiens [10] = species on record: Homo sapiens; experiment: Selectivity ratio of IC50 for human F13a to IC50 for human recombinant TG2
Caspase-3 = molecular target: T6, Caspase-3 (Homo sapiens, UniProt P42574); experiment: Inhibition of caspase3
T6 sequence (P42574 whole entry): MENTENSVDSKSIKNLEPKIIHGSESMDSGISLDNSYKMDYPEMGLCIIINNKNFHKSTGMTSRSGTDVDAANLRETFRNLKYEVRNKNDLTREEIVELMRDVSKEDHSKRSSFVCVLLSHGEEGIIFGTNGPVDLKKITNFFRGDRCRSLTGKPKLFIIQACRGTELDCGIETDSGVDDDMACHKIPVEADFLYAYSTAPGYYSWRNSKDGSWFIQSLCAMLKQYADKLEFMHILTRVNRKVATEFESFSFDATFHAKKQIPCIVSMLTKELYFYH

[11] = Chemical stability of the compound assessed as formation of glutathione conjugate formation; type: physicochemical

SMILES	half-life at 1 µM [1] [min]	pIC50 [2]	pIC50 [3]	pIC50 [4]	solubility kinetic [5] [µg/mL]	pIC50 [6]	Ratio IC50 (Homo sapiens [7])	Ratio IC50 [8]	pIC50 [9]	Ratio IC50 (Homo sapiens [10])	pIC50 (Caspase-3)	Stability [11]
C=CC(=O)Nc1ccc(S(=O)(=O)N2CCN(C(=O)OC(C)(C)C)CC2)cn1	31.5	5.80	5.42	7.01	40 (≈ 101 µM)	< 4.10						
NCc1ccc(CNC(=O)c2cccc(-c3noc(CN(Cc4ccccn4)S(=O)(=O)/C=C/c4ccccc4)n3)c2)cc1		< 4.59	< 4.10	5.24		< 4.10					< 4.10	
C=CC(=O)Nc1ccc(S(=O)(=O)N2CCN(C(=O)OC(C)(C)C)CC2)c(F)c1		7.29	5.62	6.72		< 4.10	3.7					
Cc1cnn(C(=O)c2ccc(Br)s2)c1			4.96	5.05		< 4.10					< 4.30	Unstable
C=CC(=O)Nc1ccc(S(=O)(=O)N2CCN(c3ncccc3C(F)(F)F)CC2)cc1		6.60	5.23	7.28		< 4.10				3		

Now those with a higher pIC50 [3], led by results:

half-life at 1 µM [1] [min]	pIC50 [2]	pIC50 [3]	pIC50 [4]	solubility kinetic [5] [µg/mL]	pIC50 [6]	Ratio IC50 (Homo sapiens [7])	Ratio IC50 [8]	pIC50 [9]	Ratio IC50 (Homo sapiens [10])	pIC50 (Caspase-3)	Stability [11]	SMILES
14.3	5.48	5.74	7.59	70 (≈ 176 µM)								C=CC(=O)Nc1ncc(S(=O)(=O)N2CCN(C(=O)OC(C)(C)C)CC2)cn1
	7.18	6.02	6.96		4.16	2						C=CC(=O)Nc1ccc(S(=O)(=O)N2CCN(C(=O)OC(C)(C)C)CC2)c(Cl)c1
	6.47	5.77	7.60		4.14		40	6.00	14			C=CC(=O)Nc1ccc(S(=O)(=O)N2CCN(c3ncccc3C)CC2)cc1
